MC4R barr agon: human MC4R agonism via beta-arrestin | P32245 | U2OS MC4R beta-arrestin complementation, luminescence; percent of melanotan II response, DMSO zero | activation, % at 8.9 µM | actives 0.98% (n = 360,000);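 active means activation above a per-plate cutoff, the mean activation of sample wells on that plate plus 3 SD, cut at about 8% in these data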
Target sequence (P32245 whole entry, looked up): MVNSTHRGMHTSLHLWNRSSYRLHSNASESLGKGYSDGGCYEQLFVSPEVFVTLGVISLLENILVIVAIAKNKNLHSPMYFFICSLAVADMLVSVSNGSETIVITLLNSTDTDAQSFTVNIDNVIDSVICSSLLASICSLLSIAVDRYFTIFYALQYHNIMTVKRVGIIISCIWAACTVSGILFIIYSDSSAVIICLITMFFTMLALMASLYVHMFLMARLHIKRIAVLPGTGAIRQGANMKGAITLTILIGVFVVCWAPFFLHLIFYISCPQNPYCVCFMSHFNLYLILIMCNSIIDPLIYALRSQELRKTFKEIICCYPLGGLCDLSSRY
aDG glyco act: increases alpha dystroglycan glycosylation; activation, % at 10 µM; Pro5-aDG cells, alpha-DG glycosylation AlphaScreen (IIH6); 0% Pro5, 100% B10-LARGE cell signal; AID 624168; actives 0.22% (n = 360,000);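 active means activation of at least 8% versus controls, or a plate z-score of at least 8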;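 further: Pro5 are CHO cells carrying HIG-tagged alpha-DG that lacks glycosylation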
MC4R antagonist: human MC4R antagonism in cAMP assay | MC4R-expressing cells, MTII-stimulated cAMP, LANCE TR-FRET | AID 540295 | inhibition, % at 6.5 µM | P32245 | actives 0.48% (n = 360,000);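 active means inhibition above its plate's cutoff, the mean of tested wells on that plate plus 3 SD, cut at about 29% in these data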;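 further: 0% = Melanotan II alone and 100% = Melanotan II plus saturating MCL0020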
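Assay system: U2OS cells stably expressing human melanocortin 4 receptor (MC4R) / Dosing: 6.5 µM / Timing: compound 30 min, challenge 1 h, detection 1 h / Measured by: Eu-cAMP/anti-cAMP TR-FRET, emission 671 nm / Replicates: singlicate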
NTR1 agonist: NTR1 (human) agonism. P30989. NTR1-U2OS beta-arrestin-GFP spot imaging, agonist mode. activation, % at 20 µM. actives 0.17% (n = 330,000);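 active means activation at or above 40% of the spot to cytoplasm intensity ratio, with at least 20 cells analyzed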;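 further: 0% = DMSO without peptide and 100% = 100 nM NTR1 peptide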
TbMetRS inhib: blocks T. brucei methionyl-tRNA synthetase activity | inhibition, % at 11.9 µM | purified T. brucei MetRS, ATP depletion, Kinase-Glo luminescence | actives 0.4% (n = 360,000) | AID 624268;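 active means inhibition above a per-plate cutoff of the control wells' mean inhibition plus 3 SD, cut at about 5.5% in these data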;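 further: 0% = DMSO wells median and 100% = median of wells with control inhibitor compound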
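System: purified T. brucei MetRS enzyme / Detection: Kinase-Glo luciferase luminescence reporting remaining unconsumed ATP / Medium: HEPES buffer with MgCl2, KCl, DTT, spermine, BSA, pyrophosphatase / Replication: singlicate, one well per compound / Evaluation: percent inhibition relative to median high and low control wells / Schedule: 2 h aminoacylation at 25 °C after 15 min preincubation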
TAG inh: inhibitors of triacylglycerol accumulation | H9c2 cells, Nile Red lipid (TAG) fluorescence; cells loaded with 200 µM oleic acid | inhibition, % at 12.5 µM | actives 0.66% (n = 230,000);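 active means pattern-corrected inhibition of lipid staining of at least 50% with the nuclear-stain viability signal not falling by more than 50%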;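 further: 0% = DMSO wells and 100% = triacsin C control wells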
An asterisk follows results filed as active; / = no result given. Rows were chosen to be rich in hits. Some 2.4% of all compounds tested hit in one or more screens of this group.

SMILES	MC4R barr agon	aDG glyco act	MC4R antagonist	NTR1 agonist	TbMetRS inhib	TAG inh
COc1ccc(C(C)(O)c2nc(-c3ccc4ccccc4c3)cs2)cc1 (centres undefined)	0	0	2	/	0	-17
CC(C)(C)NCC(O)COc1ccccc1C(=O)CCc1ccccc1 (centres undefined)	3	2.5*	3	1	-2	/
COc1ccc(C)cc1NC(=O)c1ccc2c(c1)OCO2	-1	0	-4	2	-1	13
CC(=O)Nc1ccc(-c2ccnc3c2CC(C)(C(=O)NCCc2ccccc2)O3)cc1 (centres undefined)	0	0	11	/	0	11
Cc1ccc(NC(=O)/C(=C\c2ccc([N+](=O)[O-])cc2)NC(=O)c2ccccc2)cc1	0	0	0	8	0	-32
CCOc1ccc(C(=O)NC(=S)Nc2ccc(N3CCCCC3)cc2)cc1[N+](=O)[O-]	47*	0	0	2	0	/
CC(C)(C)c1ccc(C2CC2C(=O)N/N=C\c2ccc[nH]2)cc1 (centres undefined)	1	9.1*	2	16	-1	16
CN1CCc2nc3sc(C(=O)C45CC6CC(CC(C6)C4)C5)c(N)c3cc2C1	12*	0	0	2	-2	10
Cn1c(N=Nc2ccc(N3CCOCC3)cc2)[n+](C)c2ccccc21	-7	1	-55	/	0	51*
O=C(Nc1ccc(O)cc1)c1cc2ccccc2c(=O)s1	1	0	17	4	0	2
Cc1cc(C)n(-c2nc(NCCN(C)C)c3c4c(sc3n2)COC(C)(C)C4)n1	2	1	-2	2	3	47
Cc1ccc(NC(=O)CSCC(=O)N(C)Cc2c(F)cccc2Cl)cc1	0	0	-3	/	0	2
CC1(C)CC(NCc2ccccc2)=CC(=S)N1	/	0	/	/	0	/
CC(=O)Nc1ccc(S(=O)(=O)c2ccnc3cc(Cl)ccc23)cc1	-1	1	1	/	0	30
Cc1nc(NC(=O)c2ccco2)sc1-c1csc(Nc2ccc(Cl)cc2Cl)n1	8.5*	1	27	6	0	20
O=C1c2cccc(O)c2C(=O)c2c(O)cccc21	/	/	/	3	/	/
CNc1nc(Nc2ccc(C)cc2C)c2sccc2n1	0	0	-8	/	0	-35
C#CCN(C[C@@H]1[C@@H](OC(=O)NCc2ccccc2F)[C@@H](OC(=O)NCc2ccccc2F)Cn2c(=O)ccc(=O)n21)S(=O)(=O)c1ccc(C)cc1	0	0	27	/	0	69*
COc1cccc(N(C(=O)c2snc(C(N)=O)c2N)C(C(=O)NCC2CCCO2)c2ccc(F)cc2)c1 (centres undefined)	-1	0	3	1	0	/
Cc1cccc(-n2ncc3c(N4CC(C)CC(C)C4)ncnc32)c1 (centres undefined)	8.4*	0	-2	3	0	-5
C=C(C)COc1ccc(-c2[nH]ncc2Oc2ccccc2OC)c(O)c1	8.9*	0	17	15	0	/
Cc1ccc(SC/C(O)=C(\C#N)c2nc3ccccc3n2C)cc1	8.3*	0	7	5	0	/
COc1ccc(C2CC(c3ccc4ccccc4c3)=NN2C(=O)CNC2CCCCC2)cc1 (centres undefined)	8.5*	6	2	20	0	29
CCNC(=O)C1(C)CCN(C(=O)c2ccc(C(F)(F)F)cc2)C1 (centres undefined)	0	0	-4	/	0	-8
Cc1ccc2nc(-c3ccc(NC(=O)CSc4ccccc4)cc3)[nH]c2c1	9.0*	1	10	4	1	/
SMILES	MC4R barr agon	aDG glyco act	MC4R antagonist	NTR1 agonist	TbMetRS inhib	TAG inh
O=C(NC(=S)Nc1ccccn1)c1ccc(-c2ccccc2)cc1	1	0	7	4	0	-14
c1ccc(CSC2=NNC(c3ccccn3)S2)cc1 (centres undefined)	0	0	15	5	0	67*
Cc1cc(C)c2c(CN3CCN(c4ccccc4F)CC3)cc(=O)oc2c1	/	0	/	/	-1	/
COc1ccc(C2CC=C(C(C)=O)CN2S(=O)(=O)c2ccc(Cl)cc2)cc1 (centres undefined)	/	0	/	/	0	/
O=C(CNC(=O)c1sc2ccccc2c1Cl)NCc1cccc(C(F)(F)F)c1	9.4*	0	7	1	0	-6
CCOc1ccc(NC(=O)Nc2ccc3nsnc3c2)cc1	1	1	-4	0	0	/
CN(C)CCN(C(=O)c1ccc(S(=O)(=O)N2CCCC2)cc1)c1nc2ccc(Br)cc2s1	-3	0	0	-1	0	16
CCCCn1nnnc1C(c1ccccc1)N1CCN(c2ncccc2C(F)(F)F)CC1 (centres undefined)	/	0	/	/	-1	/
CCCCCOc1ccc(Br)cc1/C(C)=N/NC1=NCCN1	6	0	-23	10	0	69*
COc1ccc2cc3cc(C(=O)NCCC(C)C)oc3nc2c1	8.8*	0	11	-2	0	/
CC(=O)Nc1cccc(Oc2nc(-c3ccccn3)nc3ccccc23)c1	0	2	-1	0	0	24
O=C(c1c[nH]c2ccccc12)N1CCN(Cc2ccccc2)CC1	0	0	20	4	1	-4
CNC(=O)/C(C#N)=C\c1ccc(CNS(=O)(=O)c2ccccc2)o1	-2	0	-4	0	-1	/
CCc1ccc(S(=O)(=O)/N=C2/C=C(Sc3ncn[nH]3)C(=O)c3ccccc32)cc1	-1	0	60*	/	2	/
O=C(Cc1ccc(F)cc1)Nc1cc(S(=O)(=O)N2CCOCC2)ccc1N1CCCCC1	-1	0	7	/	0	-19
O=C1CCCCC1C(Nc1ccc(Cl)cc1)c1ccccc1 (centres undefined)	8.9*	0	2	11	0	-13
CCOC(=O)c1csc(N/N=C2\CCCc3ccccc32)n1	-2	0	-9	42*	-1	/
C=CCOc1c(OC)cc(/C=N/Nc2cccc(C(=O)O)c2)c(Br)c1Br	-2	0	-23	/	0	57*
